Experiment [1] is described as follows: Her2 expression decrease, cell viability multiplex – SKBR3 breast tumor cells, AlphaScreen, ATP viability, primary screen (AID 461;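 active means Her2 level under about 52% in both replicate screens, with viability over 70% of control, limit read from the data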;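 on Her2 level: lower value means less Her2 protein in the cells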;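 on viability: percent of carrier control wells set as 100% viability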). The following applies: SKBR3 Her2 protein level, 18-24 h, measured here: SKBR3 viability, ATP luminescence, at 10 µM. (In general: Alpha assays give light when donor and acceptor beads are brought close together.)
Experiment [2] addresses Receptor tyrosine-protein kinase erbB-2 (Homo sapiens) (UniProt P04626). Described as above. Conditions: 18-24 h, at 10 µM, stronger effect = lower value.
The nature of experiment [3]: reduced viability of SK-BR-3 breast cancer cells – cell-based, 24 h, human, pilot screen (AID 572).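 Further: compound exposure lasted between 18 and 24 h rather than exactly 24 h; 100% = carrier-treated control wells.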 Conditions: SK-BR-3 viability, CellTiter-Glo luminescence, at 10 µM, stronger effect = lower value. (ATP-based viability assays read luminescence as a measure of living cells.)
A short description of experiment [4]: HUVEC growth inhibition – cell-based, human, primary screen (AID 575;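 active means viability at or below 30% in both replicate assays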;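 further: 100% = median of untreated cell wells with 0.1% DMSO on each plate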). Conditions: HUVEC proliferation, CellTiter-Glo luminescence, 72 h; at 10 µM; stronger effect = lower value. The method in brief: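 Material: primary human umbilical vein endothelial cells / Schedule: 72 h exposure, 37 °C, 5% CO2, 30 min RT equilibration / Signal: ATP-based CellTiter-Glo luminescent read / Read-out basis: percent of median DMSO-control luminescence / Control set: 32 DMSO-only cell-control wells (high), 32 MePR drug-control wells (low) per plate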

Experiment [5] in a line: H69AR cell proliferation blockers – human, duplicate replicates, primary screen (AID 580;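 active means viability at or under a set limit in both replicates, limit being median viability minus 3 SD, cut at about 48% in these data, passing the limit was not always enough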;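 further: 100% = mean luminescence of untreated wells and 0% = no signal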). The following applies: H69AR lung tumor cells viability, ATP luminescence, 72 h; at 10 µM; stronger effect = lower value.
Experiment [6] in a line: MRP1 drug-resistance reversers in H69AR cells – cell-based, doxorubicin co-treatment, pilot screen (AID 601;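 active means viability loss from added drug above about 55%, and viability with drug at most 40%, in both replicates, limit read from the data, passing the limit was not always enough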). Conditions: CellTiter-Glo, 72 h, at 10 µM; for differential viability (reversal): stronger effect = higher value.
Experiment [7] can be described thus: yeast transport mutant growth inhibition pilot in 384-well plates, post-Golgi transport modulator project (AID 636; in the data active means inhibition above about 31%). Conditions: absorbance 615 nm, about 18 h, stronger effect = higher value.
Experiment [8] is described as follows: growth suppression of yeast trafficking mutant, preliminary HTS, modulators of trafficking downstream of Golgi apparatus project, 1536-format plate, OD 615 nm (AID 637; in the data active means inhibition above about 30%). The following applies: yeast transport mutant growth, absorbance 615 nm, 18 h; stronger effect = higher value.
[9] abbreviates: H69AR cells + 2 uM doxorubicin, measured here: viability with 2 uM doxorubicin, stronger effect = lower value.
Where [10] appears, read: H69AR cells, compound alone cytotoxicity.

Active and inactive are the calls of the source.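 How the source made its calls, unless noted: active means viability at or below 10% of carrier control in both of two separate runs; inconclusive means viability at or below 10% in only one of the two runs; inactive means the rest.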

As a reminder, the viability is a read-out of living cells in per cent, often relative to untreated cells. What is called inhibition is the drop in the measured response relative to a control, in per cent.

Sequence of Receptor tyrosine-protein kinase erbB-2 (Homo sapiens) (P04626 whole entry, looked up): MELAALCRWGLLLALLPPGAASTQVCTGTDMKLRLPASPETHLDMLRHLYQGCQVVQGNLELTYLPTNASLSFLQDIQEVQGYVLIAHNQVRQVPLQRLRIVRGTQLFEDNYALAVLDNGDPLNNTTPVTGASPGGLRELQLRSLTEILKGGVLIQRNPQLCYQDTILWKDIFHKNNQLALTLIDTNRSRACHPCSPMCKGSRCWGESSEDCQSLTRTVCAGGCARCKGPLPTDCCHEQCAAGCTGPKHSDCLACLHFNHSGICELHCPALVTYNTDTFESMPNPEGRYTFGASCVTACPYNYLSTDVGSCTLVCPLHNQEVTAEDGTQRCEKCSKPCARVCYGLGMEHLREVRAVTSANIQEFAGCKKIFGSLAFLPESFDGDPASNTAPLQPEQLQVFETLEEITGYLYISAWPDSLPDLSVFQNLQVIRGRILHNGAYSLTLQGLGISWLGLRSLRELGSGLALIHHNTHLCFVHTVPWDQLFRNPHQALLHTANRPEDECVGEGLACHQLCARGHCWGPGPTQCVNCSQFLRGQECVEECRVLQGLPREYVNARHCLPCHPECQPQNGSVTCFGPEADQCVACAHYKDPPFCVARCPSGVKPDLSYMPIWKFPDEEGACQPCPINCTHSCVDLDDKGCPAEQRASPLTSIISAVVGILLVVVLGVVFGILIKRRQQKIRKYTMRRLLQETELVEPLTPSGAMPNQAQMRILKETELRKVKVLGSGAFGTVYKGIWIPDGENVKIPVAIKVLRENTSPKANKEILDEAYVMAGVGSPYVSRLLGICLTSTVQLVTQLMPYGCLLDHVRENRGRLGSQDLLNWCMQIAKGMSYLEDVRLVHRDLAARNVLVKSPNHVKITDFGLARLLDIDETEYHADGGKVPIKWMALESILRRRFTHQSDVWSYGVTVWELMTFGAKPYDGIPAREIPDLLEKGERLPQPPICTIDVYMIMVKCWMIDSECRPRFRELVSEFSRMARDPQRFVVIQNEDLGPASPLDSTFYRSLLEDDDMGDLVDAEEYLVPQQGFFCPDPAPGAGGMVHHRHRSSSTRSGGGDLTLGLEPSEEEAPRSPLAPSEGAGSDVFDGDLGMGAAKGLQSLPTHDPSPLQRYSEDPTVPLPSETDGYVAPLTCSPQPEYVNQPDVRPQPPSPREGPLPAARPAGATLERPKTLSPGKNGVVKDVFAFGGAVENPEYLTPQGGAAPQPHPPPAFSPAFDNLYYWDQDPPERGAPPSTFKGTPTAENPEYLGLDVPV

As for `O=C1NCCCc2c1no[n+]2[O-]`, the viability is 100% in experiment [1]; 100% (inactive) in experiment [3]; 84.1% (inactive) in experiment [4]; 104% (inactive) in experiment [5]; 99.2% in experiment [6] (setting [9]); 104% in experiment [6] (setting [10]). The Her2 level in experiment [2] is 103% (inactive). Also, the differential viability (reversal) in experiment [6] (H69AR cells + 2 uM doxorubicin) was 4.5% (inactive). Besides, the values for the inhibition in experiment [7] and in experiment [8] were -0.13% (inactive) and -3.71% (inactive), respectively.
In the case of `Cc1nc2sc(C(c3cccc(F)c3)N3CCN(C(=O)c4ccco4)CC3)c(O)n2n1` (stereo not given), the viability in experiment [1] is 94%; in experiment [3], 94% (inactive); in experiment [4] it was 120% (inactive); in experiment [5], 99.3% (inactive); in experiment [6] (setting [9]) it was 96.7%; in experiment [6] (setting [10]), 99.3%. Further, the Her2 level in experiment [2] was 109% (inactive). For the same compound, in experiment [6] (H69AR cells + 2 uM doxorubicin), the differential viability (reversal) was 2.58% (inactive). Besides, the inhibition is -5% (inactive) in experiment [7] and -9.83% (inactive) in experiment [8].
In the case of `O=C(Cn1c(C(=O)NCC2CCCO2)cc2sccc21)c1ccccc1` (stereo not given), the viability in experiment [1] is 94.5%; in experiment [3], 94.5% (inactive); in experiment [4], 101% (inactive); in experiment [5] it was 90.3% (inactive); in experiment [6] (setting [9]) it was 83.2%; in experiment [6] (setting [10]), 90.3%. The Her2 level in experiment [2] was 100% (inactive). Besides, the differential viability (reversal) in experiment [6] (H69AR cells + 2 uM doxorubicin) was 7.12% (inactive). The inhibition in experiment [7] is -1.56% (inactive); in experiment [8] it was -5.56% (inactive).
`COc1ccccc1C1/C(=C(/O)c2ccccc2)C(=O)C(=O)N1CC(C)C` (stereo not given): the viability is 104% in experiment [1]; 104% (inactive) in experiment [3]; 81.4% (inactive) in experiment [4]; 82.1% (inactive) in experiment [5]; 84.4% in experiment [6] (setting [9]); 82.1% in experiment [6] (setting [10]). Also, the Her2 level in experiment [2] is 89.5% (inactive). For the same compound, in experiment [6] (H69AR cells + 2 uM doxorubicin), the differential viability (reversal) was -2.33% (inactive). The values for the inhibition in experiment [7] and in experiment [8] were -2.47% (inactive) and 5.24% (inactive), respectively.
On to `Cc1ccc(-c2nc3cc(N)ccc3o2)cc1`, for which the viability in experiment [1] was 104%; in experiment [3], 104% (inactive); in experiment [4] it was 72.6% (inactive); in experiment [5], 79.9% (inactive); in experiment [6] (setting [9]) it was 81.7%; in experiment [6] (setting [10]) it was 79.9%. For the same compound, the Her2 level in experiment [2] is 115% (inactive). Besides, the differential viability (reversal) in experiment [6] (H69AR cells + 2 uM doxorubicin) was -1.81% (inactive). The inhibition in experiment [7] is -2.82% (inactive); in experiment [8] it was -2.17% (inactive).
`CCOc1ccc(N(CC(=O)NCC2CCCO2)S(=O)(=O)c2ccc(OC)c(OC)c2)cc1` (stereo not given): the viability in experiment [1] was 105%; in experiment [3] it was 105% (inactive); in experiment [4], 118% (inactive); in experiment [5], 116% (inactive); in experiment [6] (setting [9]) it was 96.3%; in experiment [6] (setting [10]) it was 116%. Also, the Her2 level in experiment [2] is 98.5% (inactive). The differential viability (reversal) in experiment [6] (H69AR cells + 2 uM doxorubicin) is 19.2% (inactive). Further, the inhibition is -4% (inactive) in experiment [7] and -5.97% (inactive) in experiment [8].
Turning to `CCCCCn1c2nc3ccccc3nc2c2c(=O)n(CC(C)C)cnc21`, the viability in experiment [1] is 116%; in experiment [3], 116% (inactive); in experiment [4], 103% (inactive); in experiment [5], 87.3% (inactive); in experiment [6] (setting [9]), 91.3%; in experiment [6] (setting [10]) it was 87.3%. Besides, in experiment [2], the Her2 level is 103% (inactive). For the same compound, the differential viability (reversal) in experiment [6] (H69AR cells + 2 uM doxorubicin) is -3.98% (inactive). Moreover, the figures for the inhibition in experiment [7] and in experiment [8] were -0.79% (inactive) and 3.55% (inactive), respectively.
`O=C(O)c1cccc(NC(=O)C2C3C=CC(C3)C2C(=O)OCC(F)(F)C(F)F)c1` (stereo not given): the viability in experiment [1] was 102%; in experiment [3], 102% (inactive); in experiment [4], 94% (inactive); in experiment [5], 89% (inactive); in experiment [6] (setting [9]) it was 88.3%; in experiment [6] (setting [10]) it was 89%. Also, the Her2 level in experiment [2] is 91.5% (inactive). In addition, in experiment [6] (H69AR cells + 2 uM doxorubicin), the differential viability (reversal) was 0.695% (inactive). Further, the inhibition was -5.79% (inactive) in experiment [7] and -1.33% (inactive) in experiment [8].
Take `CC1(C)Cc2noc(N)c2C(C)(C)N1OC(=O)c1cccs1`: the viability was 103% in experiment [1]; 103% (inactive) in experiment [3]; 99.1% (inactive) in experiment [4]; 102% (inactive) in experiment [5]; 94.2% in experiment [6] (setting [9]); 102% in experiment [6] (setting [10]). The Her2 level in experiment [2] was 95.5% (inactive). For the same compound, the differential viability (reversal) in experiment [6] (H69AR cells + 2 uM doxorubicin) was 8.28% (inactive). For the same compound, the values for the inhibition in experiment [7] and in experiment [8] were -4.08% (inactive) and -5.08% (inactive), respectively.
Consider `COc1ccc(CC(=O)Nc2ccc(OC)c(NC(=O)c3ccco3)c2)cc1`, for which the viability in experiment [1] is 91%; in experiment [3], 91% (inactive); in experiment [4] it was 85.8% (inactive); in experiment [5], 81.9% (inactive); in experiment [6] (setting [9]) it was 91.5%; in experiment [6] (setting [10]) it was 81.9%. Besides, in experiment [2], the Her2 level is 106% (inactive). The differential viability (reversal) in experiment [6] (H69AR cells + 2 uM doxorubicin) is -9.55% (inactive). In addition, the inhibition was 4% (inactive) in experiment [7] and -2.38% (inactive) in experiment [8].
For `Cc1cccc2cc(CN(Cc3nnnn3C3CCCC3)C3CCCCC3)c(=O)[nH]c12`, the viability in experiment [1] was 84.5%; in experiment [3] it was 84.5% (inactive); in experiment [4] it was 72.7% (inactive); in experiment [5] it was 79.4% (inactive); in experiment [6] (setting [9]), 78.9%; in experiment [6] (setting [10]), 79.4%. Moreover, the Her2 level in experiment [2] is 109% (inactive). Moreover, the differential viability (reversal) in experiment [6] (H69AR cells + 2 uM doxorubicin) was 0.525% (inactive). In addition, the inhibition was -1.71% (inactive) in experiment [7] and -10.2% (inactive) in experiment [8].
For the compound `COCCCn1c(SCC(=O)N2CCc3ccccc32)nnc1-c1ccoc1C`, the viability in experiment [1] is 108%; in experiment [3], 108% (inactive); in experiment [4], 93.8% (inactive); in experiment [5], 98.4% (inactive); in experiment [6] (setting [9]) it was 96%; in experiment [6] (setting [10]) it was 98.4%. Also, in experiment [2], the Her2 level is 80% (inactive). Moreover, the differential viability (reversal) in experiment [6] (H69AR cells + 2 uM doxorubicin) is 2.4% (inactive). Also, the inhibition in experiment [7] was -4.67% (inactive); in experiment [8] it was 0.65% (inactive).
In the case of `O=C(CSc1nc(O)cc(=O)n1-c1ccccc1)N1CCCCC1`, the viability was 100% in experiment [1]; 100% (inactive) in experiment [3]; 80.8% (inactive) in experiment [4]; 98.8% (inactive) in experiment [5]; 96.4% in experiment [6] (setting [9]); 98.8% in experiment [6] (setting [10]). The Her2 level in experiment [2] is 77% (inactive). In addition, the differential viability (reversal) in experiment [6] (H69AR cells + 2 uM doxorubicin) is 2.4% (inactive). Further, the inhibition is -6.44% (inactive) in experiment [7] and 3.97% (inactive) in experiment [8].
Consider `COc1ccc(C(=O)CN2C(=O)NC3(CCCc4ccccc43)C2=O)cc1OC` (stereo not given), for which the viability was 98% in experiment [1]; 98% (inactive) in experiment [3]; 95.6% (inactive) in experiment [4]; 88.6% (inactive) in experiment [5]; 77.7% in experiment [6] (setting [9]); 88.6% in experiment [6] (setting [10]). The Her2 level in experiment [2] was 84.5% (inactive). For the same compound, the differential viability (reversal) in experiment [6] (H69AR cells + 2 uM doxorubicin) is 10.9% (inactive). In addition, the inhibition is -1.87% (inactive) in experiment [7] and 2.42% (inactive) in experiment [8].

(Values after PubChem BioAssay.)
